Among the data in ChEMBL document CHEMBL1157912, “Impact of nature and length of linker incorporated in agonists on toll-like receptor 9-mediated immune responses” (J Med Chem, 2010) are Activity values, retold here.

Assay [1] concerns Mus musculus. Description: Immunostimulatory activity in C57BL/6 mouse assessed as increase in serum IL12 level at 1 mg/kg, sc after 2 hrs by ELISA. Format: functional, organism-based. Details: dose 1 mg/kg. Put shortly:
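Female C57BL/6 mice (n=3) received a single subcutaneous agonist dose of 1 mg/kg. Blood was taken by retro-orbital bleeding 2 h later, and serum IL-12 was measured by sandwich ELISA. Values are the mean of three mice ± SD.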

The target in assay [2] is T1, Toll-like receptor 9 (Homo sapiens) (UniProt Q9NR96).
T1 sequence (whole entry): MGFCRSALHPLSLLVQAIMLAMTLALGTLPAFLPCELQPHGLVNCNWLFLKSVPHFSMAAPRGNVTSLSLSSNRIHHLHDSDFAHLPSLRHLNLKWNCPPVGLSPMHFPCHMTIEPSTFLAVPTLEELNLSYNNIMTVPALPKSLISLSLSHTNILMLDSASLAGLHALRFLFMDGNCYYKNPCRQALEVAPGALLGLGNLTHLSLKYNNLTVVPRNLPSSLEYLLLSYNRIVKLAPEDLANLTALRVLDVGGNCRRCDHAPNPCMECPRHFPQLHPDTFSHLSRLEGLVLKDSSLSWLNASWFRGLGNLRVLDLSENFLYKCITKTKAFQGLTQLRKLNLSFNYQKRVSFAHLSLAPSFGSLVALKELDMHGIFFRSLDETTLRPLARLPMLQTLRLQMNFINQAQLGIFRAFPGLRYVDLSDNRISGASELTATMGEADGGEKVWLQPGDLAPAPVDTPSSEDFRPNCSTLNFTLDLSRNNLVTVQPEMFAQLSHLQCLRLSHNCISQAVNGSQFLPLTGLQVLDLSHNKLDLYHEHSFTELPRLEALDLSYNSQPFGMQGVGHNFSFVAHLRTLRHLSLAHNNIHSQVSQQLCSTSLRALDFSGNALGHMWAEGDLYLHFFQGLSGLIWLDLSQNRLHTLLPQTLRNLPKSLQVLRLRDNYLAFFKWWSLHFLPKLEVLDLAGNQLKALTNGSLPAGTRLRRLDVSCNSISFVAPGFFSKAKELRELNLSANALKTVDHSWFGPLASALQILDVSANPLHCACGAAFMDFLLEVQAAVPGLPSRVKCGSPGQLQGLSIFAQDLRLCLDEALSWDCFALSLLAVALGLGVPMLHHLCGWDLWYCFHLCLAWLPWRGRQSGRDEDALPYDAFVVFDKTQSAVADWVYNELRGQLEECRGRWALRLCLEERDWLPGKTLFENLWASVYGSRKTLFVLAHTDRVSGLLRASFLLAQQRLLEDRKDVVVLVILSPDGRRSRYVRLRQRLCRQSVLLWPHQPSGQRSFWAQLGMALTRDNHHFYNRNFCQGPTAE
In words: Induction of TLR9-mediated immune stimulation in human PBMC assessed as IP10 production at 10 ug/ml after 24 hrs by luminex multiplex assay (RVb = 0.00 ng/ml).

In assay [3] the target is T2, Toll-like receptor 9 (Mus musculus) (UniProt Q9EQU3).
T2 sequence (whole entry): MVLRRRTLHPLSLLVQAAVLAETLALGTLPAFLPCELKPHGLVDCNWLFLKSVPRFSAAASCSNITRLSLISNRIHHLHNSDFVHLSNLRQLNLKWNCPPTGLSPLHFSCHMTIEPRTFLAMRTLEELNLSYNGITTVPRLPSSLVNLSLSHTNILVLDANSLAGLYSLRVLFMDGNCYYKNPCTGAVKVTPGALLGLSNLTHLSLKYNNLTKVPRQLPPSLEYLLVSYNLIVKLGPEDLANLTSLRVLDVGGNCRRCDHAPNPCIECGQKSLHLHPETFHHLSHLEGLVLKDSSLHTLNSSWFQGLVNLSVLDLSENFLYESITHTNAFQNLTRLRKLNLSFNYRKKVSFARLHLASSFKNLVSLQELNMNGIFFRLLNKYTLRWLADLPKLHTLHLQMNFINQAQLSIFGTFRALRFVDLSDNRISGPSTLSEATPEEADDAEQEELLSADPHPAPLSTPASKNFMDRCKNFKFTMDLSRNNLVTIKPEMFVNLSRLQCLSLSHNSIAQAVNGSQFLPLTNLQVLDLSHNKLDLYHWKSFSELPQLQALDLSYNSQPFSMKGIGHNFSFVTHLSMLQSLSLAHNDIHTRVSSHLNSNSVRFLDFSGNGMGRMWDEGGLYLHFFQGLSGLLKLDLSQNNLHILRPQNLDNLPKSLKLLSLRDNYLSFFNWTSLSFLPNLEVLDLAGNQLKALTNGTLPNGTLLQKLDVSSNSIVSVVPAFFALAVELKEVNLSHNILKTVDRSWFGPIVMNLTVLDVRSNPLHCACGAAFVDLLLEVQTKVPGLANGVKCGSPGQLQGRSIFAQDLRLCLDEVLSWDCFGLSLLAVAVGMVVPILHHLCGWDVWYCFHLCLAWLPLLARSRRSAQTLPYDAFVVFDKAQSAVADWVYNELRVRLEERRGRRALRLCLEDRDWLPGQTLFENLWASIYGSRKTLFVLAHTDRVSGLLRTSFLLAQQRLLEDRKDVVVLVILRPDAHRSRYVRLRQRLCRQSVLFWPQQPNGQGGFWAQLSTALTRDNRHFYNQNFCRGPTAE
Description: Induction of TLR9-mediated IL6 production in C57BL/6 mouse spleen cells after 24 hrs by ELISA. The assay is classed as cell-based. Put shortly:
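C57BL/6 mouse spleen cells were cultured with agonists at 0.1, 0.3, 1, 3 and 10 μg/mL for 24 h. Secreted IL-12 and IL-6 in the supernatants were measured by ELISA. Values are averages of triplicate wells from one representative of at least two independent experiments.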

For assay [4], the target named is T1, Toll-like receptor 9 (Homo sapiens). Description: Induction of TLR9-mediated immune stimulation in human PBMC assessed as IL12 production at 2 ug/ml after 24 hrs by luminex multiplex assay (RVb = 0.00 ng/ml).
For assay [5] the target is unchanged. In words: Induction of TLR9-mediated immune stimulation in human PBMC assessed as MIP1alpha production at 10 ug/ml after 24 hrs by luminex multiplex assay (RVb = 0.01 ng/ml).
Assay [6] has the same target. Description: Induction of TLR9-mediated immune stimulation in human PBMC assessed as RANTES production at 10 ug/ml after 24 hrs by luminex multiplex assay (RVb = 0.05 +/- 0.04 ng/ml).
Assay [7] shares this target. Description: Induction of TLR9-mediated immune stimulation in human PBMC assessed as IL6 production at 10 ug/ml after 24 hrs by luminex multiplex assay (RVb = 0.01 ng/ml).
Assay [8] shares this target. Description: Induction of TLR9-mediated immune stimulation in human PBMC assessed as IL12 production at 10 ug/ml after 24 hrs by luminex multiplex assay (RVb = 0.00 ng/ml).
For assay [9] the target is unchanged. Description: Induction of TLR9-mediated immune stimulation in human PBMC assessed as MIP1alpha production at 2 ug/ml after 24 hrs by luminex multiplex assay (RVb = 0.01 ng/ml).
Assay [10] shares this target. Description: Induction of TLR9-mediated immune stimulation in human PBMC assessed as IP10 production at 2 ug/ml after 24 hrs by luminex multiplex assay (RVb = 0.00 ng/ml).

Activity calls are given as the source filed them. The calls are words filed in the database; no cut-off is given here.

`Cc1cn([C@H]2C[C@H](OCCOCCOCCOCCOCCOCCOP(=O)(S)O[C@H]3C[C@H](n4cc(C)c(=O)[nH]c4=O)O[C@@H]3COP(=O)(S)O[C@H]3[C@@H](O)[C@H](n4ccc(N)nc4=O)O[C@@H]3COP(=O)(S)O[C@H]3C[C@H](n4cc(C)c(=O)[nH]c4=O)O[C@@H]3COP(=O)(S)O[C@H]3C[C@H](n4cc(C)c(=O)[nH]c4=O)O[C@@H]3COP(=O)(S)O[C@H]3C[C@H](n4ccc5c(=O)[nH]c(N)nc54)O[C@@H]3COP(=O)(S)O[C@H]3[C@@H](O)[C@H](n4ccc(N)nc4=O)O[C@@H]3COP(=O)(S)O[C@H]3C[C@H](n4cc(C)c(=O)[nH]c4=O)O[C@@H]3COP(=O)(S)O[C@H]3[C@@H](O)[C@H](n4cnc5c(=O)[nH]c(N)nc54)O[C@@H]3COP(=O)(S)O[C@H]3C[C@H](n4cc(C)c(=O)[nH]c4=O)O[C@@H]3COP(=O)(S)O[C@H]3[C@@H](O)[C@H](n4ccc(N)nc4=O)O[C@@H]3COP(=O)(S)O[C@H]3C[C@H](n4cc(C)c(=O)[nH]c4=O)O[C@@H]3CO)[C@@H](COP(=O)(S)O[C@H]3[C@@H](O)[C@H](n4ccc(N)nc4=O)O[C@@H]3COP(=O)(S)O[C@H]3C[C@H](n4cc(C)c(=O)[nH]c4=O)O[C@@H]3COP(=O)(S)O[C@H]3C[C@H](n4cc(C)c(=O)[nH]c4=O)O[C@@H]3COP(=O)(S)O[C@H]3C[C@H](n4ccc5c(=O)[nH]c(N)nc54)O[C@@H]3COP(=O)(S)O[C@H]3[C@@H](O)[C@H](n4ccc(N)nc4=O)O[C@@H]3COP(=O)(S)O[C@H]3C[C@H](n4cc(C)c(=O)[nH]c4=O)O[C@@H]3COP(=O)(S)O[C@H]3[C@@H](O)[C@H](n4cnc5c(=O)[nH]c(N)nc54)O[C@@H]3COP(=O)(S)O[C@H]3C[C@H](n4cc(C)c(=O)[nH]c4=O)O[C@@H]3COP(=O)(S)O[C@H]3[C@@H](O)[C@H](n4ccc(N)nc4=O)O[C@@H]3COP(=O)(S)O[C@H]3C[C@H](n4cc(C)c(=O)[nH]c4=O)O[C@@H]3CO)O2)c(=O)[nH]c1=O` (stereo not given in full): the outcome in [1] was inactive. Also, the Activity is 0.04 ng/mL in [2]; “Dose-dependent effect” in assay [3]; 0.12 ng/mL in [4]; 0.27 ng/mL in [5]; 1.32 ng/mL in assay [6]; 0.58 ng/mL in assay [7]. In addition, the results for the Activity in [8], in [9] and in assay [10] were 0.19 ng/mL, 0.05 ng/mL and 0.03 ng/mL, respectively.

Consider `Cc1cn([C@H]2C[C@H](O[C@@H]3C[C@@H](O)C[C@@H](OP(=O)(S)O[C@H]4C[C@H](n5cc(C)c(=O)[nH]c5=O)O[C@@H]4COP(=O)(S)O[C@H]4[C@@H](O)[C@H](n5ccc(N)nc5=O)O[C@@H]4COP(=O)(S)O[C@H]4C[C@H](n5cc(C)c(=O)[nH]c5=O)O[C@@H]4COP(=O)(S)O[C@H]4C[C@H](n5cc(C)c(=O)[nH]c5=O)O[C@@H]4COP(=O)(S)O[C@H]4C[C@H](n5ccc6c(=O)[nH]c(N)nc65)O[C@@H]4COP(=O)(S)O[C@H]4[C@@H](O)[C@H](n5ccc(N)nc5=O)O[C@@H]4COP(=O)(S)O[C@H]4C[C@H](n5cc(C)c(=O)[nH]c5=O)O[C@@H]4COP(=O)(S)O[C@H]4[C@@H](O)[C@H](n5cnc6c(=O)[nH]c(N)nc65)O[C@@H]4COP(=O)(S)O[C@H]4C[C@H](n5cc(C)c(=O)[nH]c5=O)O[C@@H]4COP(=O)(S)O[C@H]4[C@@H](O)[C@H](n5ccc(N)nc5=O)O[C@@H]4COP(=O)(S)O[C@H]4C[C@H](n5cc(C)c(=O)[nH]c5=O)O[C@@H]4CO)C3)[C@@H](COP(=O)(S)O[C@H]3[C@@H](O)[C@H](n4ccc(N)nc4=O)O[C@@H]3COP(=O)(S)O[C@H]3C[C@H](n4cc(C)c(=O)[nH]c4=O)O[C@@H]3COP(=O)(S)O[C@H]3C[C@H](n4cc(C)c(=O)[nH]c4=O)O[C@@H]3COP(=O)(S)O[C@H]3C[C@H](n4ccc5c(=O)[nH]c(N)nc54)O[C@@H]3COP(=O)(S)O[C@H]3[C@@H](O)[C@H](n4ccc(N)nc4=O)O[C@@H]3COP(=O)(S)O[C@H]3C[C@H](n4cc(C)c(=O)[nH]c4=O)O[C@@H]3COP(=O)(S)O[C@H]3[C@@H](O)[C@H](n4cnc5c(=O)[nH]c(N)nc54)O[C@@H]3COP(=O)(S)O[C@H]3C[C@H](n4cc(C)c(=O)[nH]c4=O)O[C@@H]3COP(=O)(S)O[C@H]3[C@@H](O)[C@H](n4ccc(N)nc4=O)O[C@@H]3COP(=O)(S)O[C@H]3C[C@H](n4cc(C)c(=O)[nH]c4=O)O[C@@H]3CO)O2)c(=O)[nH]c1=O` (stereo not given in full), for which the outcome in assay [1] was Active. In addition, the Activity was 0.03 ng/mL in [2]; “Dose-dependent effect” in [3]; 0.12 ng/mL in [4]; 0.76 ng/mL in assay [5]; 2.26 ng/mL in assay [6]; 0.89 ng/mL in assay [7]. In addition, the results for the Activity in assay [8], in assay [9] and in [10] were 0.21 ng/mL, 0.05 ng/mL and 0.01 ng/mL, respectively.
